From ChEMBL document CHEMBL5226368, “1H NMR-Based Biochemometric Analysis of Morus alba Extracts toward a Multipotent Herbal Anti-Infective” (J Nat Prod, 2023) come the findings set out here.

The test system of one data set is A549. Kind of data set: Cytotoxicity against human A549 cells assessed as reduction in cell viability incubated for 72 hrs by WST-8 assay. As to conditions: a549, 72 h. The class given is toxicity, cell-based. In a few lines: (§1)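 Confluent monolayers in serum-free medium with 0.2 μg/mL trypsin were exposed to six half-log concentrations (maximum 100 μM) for 72 h at 37 °C. WST-8 was added for 2 h and OD read at 450 vs 620 nm (NADH activity). After PBS washes, crystal violet staining was used for viability. At least three assays were run.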
On the technique in general: Tetrazolium assays rely on reduction of a dye to a coloured formazan, in cell work by metabolically active cells.

The subject of the next data set is Calu-3. Kind of data set: Cytotoxicity against human Calu-3 cells assessed as reduction in cell viability incubated for 72 hrs by WST-8 assay. The class given is toxicity, cell-based. As to conditions: calu-3, 72 h. An outline of the steps: as §1
The test system of data set [1] is Streptococcus pneumoniae. Nature of the data set: Antibacterial activity against Streptococcus pneumoniae DSM20566 assessed as inhibition of bacterial growth incubated for 24 hrs by broth microdilution assay. In kind it is functional. In a few lines: (§2)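 S. pneumoniae was tested by broth microdilution in Todd Hewitt broth with yeast extract. Double-concentrated half-log dilutions (duplicates) were combined 1:1 by volume with inoculum at 2×10^5 CFU/mL, then held 24 h at 37 °C under 5% CO2. MIC was the lowest concentration without visible growth, averaged over three assays. Ampicillin and rifampicin served as references.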

The subject of data set [2] is Streptococcus pneumoniae. Kind of data set: Antibacterial activity against Streptococcus pneumoniae D39 assessed as inhibition of bacterial growth incubated for 24 hrs by broth microdilution assay. In kind it is functional. In a few lines: as §2
Data set [3] has as its system Staphylococcus aureus. Kind of data set: Antibacterial activity against Staphylococcus aureus ATCC43000 assessed as inhibition of bacterial growth incubated for 24 hrs by broth microdilution assay. In kind it is functional. In a few lines:
(§3)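 Broth microdilution on S. aureus in brain-heart-infusion broth. Double-concentrated half-log dilutions (duplicates) mixed with an equal volume of bacterial suspension at 2×10^5 CFU/mL. Incubated 24 h at 37 °C, 5% CO2. MIC read as the lowest concentration with no visible growth. Reported as mean MIC of three assays. Ampicillin and rifampicin served as references.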
A general note: Dilution methods test growth across graded concentrations, often in twofold steps.

Data set [4] has as its system Staphylococcus aureus. Nature of the data set: Antibacterial activity against Staphylococcus aureus ATCC25923 assessed as inhibition of bacterial growth incubated for 24 hrs by broth microdilution assay. In kind it is functional. In a few lines:
as §3

A further data set has as its system Influenza A virus. Kind of data set: Antiviral activity against Influenza A virus. In kind it is functional, organism-based.

In general, MIC refers to the least concentration at which growth counts as inhibited.

In brackets after ≈: the same amount, converted by molar mass. Activity calls are given as the source filed them. No cut-off for these calls is given here.

As for `CC(C)=CC[C@]12Oc3cc(O)c([C@H]4C=C(C)C[C@H](c5ccc(O)cc5O)[C@H]4C(=O)c4ccc(O)cc4O)c(O)c3C(=O)[C@@]1(O)Oc1cc(O)ccc12` [SANGGENON C], the Activity entry in the data set with A549 and in the data set on Calu-3 was “Non-Toxic” each time. Further, the MIC in the data set with Streptococcus pneumoniae [1] stood at 2.08 µM (≈ 1.47 µg/mL); with Streptococcus pneumoniae [2], 1.72 µM (≈ 1.22 µg/mL); in the data set on Staphylococcus aureus [3] it was 3.16 µM (≈ 2.24 µg/mL); in the data set on Staphylococcus aureus [4], 3.16 µM (≈ 2.24 µg/mL).
With `CC(C)=CCCC1=C[C@H](c2c(O)cc3c(c2O)C(=O)C[C@@H](c2ccc(O)cc2O)O3)[C@@H](C(=O)c2ccc(O)cc2O)[C@H](c2ccc(O)cc2O)C1`, the Activity entry with A549 and in the data set on Calu-3 was “Non-Toxic” in each case. Also, the MIC with Streptococcus pneumoniae [1] amounted to 3.16 µM (≈ 2.2 µg/mL); in the data set on Streptococcus pneumoniae [2], 3.16 µM (≈ 2.2 µg/mL); with Staphylococcus aureus [3] it was 10 µM (≈ 6.95 µg/mL); with Staphylococcus aureus [4] it was 10 µM (≈ 6.95 µg/mL).
Turning to `CC(C)=CCC12Oc3cc(O)c(C4C=C(C)CC(c5ccc(O)cc5O)C4C(=O)c4ccc(O)cc4O)c(O)c3C(=O)C1(O)Oc1cc(O)ccc12` (stereo not drawn), the outcome in the data set on Influenza A virus was inactive. The Activity entry in the data set with A549 and with Calu-3 was “Non-Toxic” throughout. Further, the MIC with Streptococcus pneumoniae [1] is 3.16 µM (≈ 2.24 µg/mL); in the data set with Streptococcus pneumoniae [2], 3.16 µM (≈ 2.24 µg/mL); in the data set on Staphylococcus aureus [3] it was 10 µM (≈ 7.09 µg/mL); in the data set on Staphylococcus aureus [4], 10 µM (≈ 7.09 µg/mL).
As for `CO[C@H]1/C=C/O[C@@]2(C)Oc3c(C)c(O)c4c(O)c(c(/C=N/N5CCN(C)CC5)c(O)c4c3C2=O)NC(=O)/C(C)=C\C=C\[C@H](C)[C@H](O)[C@@H](C)[C@@H](O)[C@@H](C)[C@H](OC(C)=O)[C@@H]1C` [RIFAMPIN], the MIC in the data set with Streptococcus pneumoniae [1] was 0.02 µM (≈ 0.0165 µg/mL); in the data set on Staphylococcus aureus [3], 15.4 µM (≈ 12.7 µg/mL); in the data set on Staphylococcus aureus [4] it was 1 µM (≈ 0.823 µg/mL).
With `CC1(C)S[C@@H]2[C@H](NC(=O)[C@H](N)c3ccccc3)C(=O)N2[C@H]1C(=O)O` [AMPICILLIN], in the data set with Streptococcus pneumoniae [2], the MIC is 0.02 µM (≈ 0.00699 µg/mL).
